Compound activity as filed in PubChem BioAssay.
CHOP UPR activ: activators of apoptotic arm of unfolded protein response (CHOP); CHO-CHOP luciferase reporter, UPR activation, luminescence; percent of tunicamycin response over DMSO baseline; activation, % at 10 µM; 330,000 tested, 0.34% active;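 active = at 10 µM dose, activation of 40% or more, normalized to positive control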;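 also: 100% = tunicamycin at 10 µg/mL and 0% = DMSO alone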
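System: CHO-CHOP luciferase reporter cell line; amount: 500 cells/well; buffer or medium: F12 medium containing 10% fetal bovine serum; incubation: 6 h compound exposure at 37 °C after overnight seeding; measured by: luciferase luminescence after 10 min with Steady-Glo reagent; evaluation: % reporter activation, DMSO baseline versus tunicamycin full activation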
XBP1 UPR activ: activators of adaptive arm of unfolded protein response (XBP1) | CHO-XBP1 luciferase reporter, IRE1-XBP1 UPR activation, luminescence; percent of tunicamycin response, DMSO as zero | activation, % at 20 µM | 330,000 tested, 0.33% active | AID 463104;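 active = versus positive control, 20 µM dose yields 30% or more activation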;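 also: 100% = tunicamycin at 10 µg/mL and 0% = DMSO only wells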
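incubation = overnight seeding at 37 °C, 6 h compound treatment at 37 °C | assay system = CHO-XBP1 cells stably carrying IRE1-XBP1-driven luciferase reporter | input = 1000 cells per well | detection = luciferase luminescence | dosing = single point, 20 µM final compound, 1% DMSO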
CHOP inhibitor: CHOP inhibition in unfolded protein response | CHO-K1 CHOP-promoter luciferase, tunicamycin-induced, 15-18 h | inhibition, % at 10 µM | 220,000 tested, 3.8% active;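 active = compounds that reduced the stress-induced luciferase reporter signal by more than about 70% of percent inhibition, limit read from the data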;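 also: 0% = tunicamycin plus vehicle and 100% = wells without tunicamycin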
TbMetRS inhib: blocks T. brucei methionyl-tRNA synthetase activity; purified T. brucei MetRS, ATP depletion, Kinase-Glo luminescence; 360,000 tested, 0.4% active; inhibition, % at 11.9 µM;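 active = inhibition above a per-plate cutoff of the control wells' mean inhibition plus 3 SD, cut at about 5.5% in these data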;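 also: 0% = DMSO wells median and 100% = median of wells with control inhibitor compound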
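assay system = parasite MetRS enzyme | timing = 15 min preincubation, 2 h reaction, all 25 °C | evaluation = percent inhibition relative to median high and low control wells | medium = HEPES buffer containing pyrophosphatase, BSA, spermine, DTT | compound = single dose, 11.9 µM final nominal, 0.9% final DMSO | detection = Kinase-Glo luminescence, ATP depletion format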
V-ATPase pH: alters yeast V-ATPase proton transport | S. cerevisiae, pHLuorin cytosolic pH fluorescence | response, % at 10 µM | 350,000 tested, 0.37% active; in the data active = response mostly above about 7.3%, no sharp cut-off; inactive = mostly below about 5.4%; also: actives read high
Starred values were filed as active, the others as inactive; · = not tested or not shown. The full list was thinned out, with hits kept by preference.

SMILES	CHOP UPR activ	XBP1 UPR activ	CHOP inhibitor	TbMetRS inhib	V-ATPase pH
CCOc1ccccc1-c1nc2c(s1)CCc1onc(-c3ccc(OC)cc3)c1-2	-1	-2	·	0	-1
Cc1cc(C(=O)Nc2cccc(C(=O)O)c2)oc1C	-11	-9	75*	-1	-3
CCOC(=O)c1c(-c2cccs2)csc1NC(=O)CN1CC(C)OC(C)C1 (stereo not drawn)	-5	2	84*	-1	-3
Cc1cc2cc(CCNC(=O)c3cccc([N+](=O)[O-])c3)c(=O)[nH]c2cc1C	1	-2	31	0	-2
COc1ccccc1NC(=S)NC(=O)Cc1ccc(Cl)cc1	0	-2	·	-1	0
CC(=O)c1cccc(NC(=O)Nc2ccc3c(c2)N(C)C(=O)CS3)c1	2	-3	32	0	-1
CCC(=O)n1nc(-c2ccccc2)nc1NCc1ccccc1	2	4	93*	0	-6
Cc1cccc(C)c1NC(=O)COc1ccc2c(C)c(Cc3ccccc3)c(=O)oc2c1	-1	-2	17	-1	-4
COc1ccc(NC(=O)c2ccccn2)cc1OC	5	2	36	0	-2
COc1cccc(C(=O)Nc2ccc(Cl)c(C(F)(F)F)c2)c1	2	3	71*	0	-3
COc1ccc(NC(=O)C2CCCCN2S(=O)(=O)c2ccccc2)cc1S(=O)(=O)N1CCOCC1 (stereo not drawn)	·	·	·	0	-1
CC(C)CCn1c(O)c(N=NC(=O)c2ccco2)c2ccccc21	1	5	83*	-1	-1
CN(Cc1ccc2nsnc2c1)C(=O)C1CCC(=O)N(CCc2ccccc2)C1 (stereo not drawn)	·	·	·	0	-1
Cc1ccc(S(=O)(=O)Nc2cccc(C(=O)NCC(C)(C)N3CCOCC3)c2)cc1F	1	-3	·	0	0
COCCN(CC(=O)NC1CCCCC1)C(=O)/C=C/C(=O)c1ccc(OC)cc1O	·	·	108*	-1	-3
COCCN1C(=O)c2oc3ccccc3c(=O)c2C1c1cccc(O)c1 (stereo not drawn)	-1	2	34	0	0
COC(=O)C1=C(C)N(CCc2ccc(OC)c(OC)c2)C(=O)C1	-3	7	20	-1	31*
O=C(NCC1CCCCC1)c1cc([N+](=O)[O-])ccc1Cl	1	-2	·	0	2
COC(=O)Cc1[nH]n(-c2ccccc2)c(=O)c1C(C)=Nc1ccccc1	4	-2	-32	0	2
Cc1ccccc1N1CCN(C(=O)C2CCCCC2)CC1	0	-6	-13	-2	-1
CC1C(c2ccccc2)N(C)C(c2ccccc2)C(C)C1(O)C#Cc1ccccc1 (stereo not drawn)	-1	2	31	-2	-9
CCOc1cc(/C=N/NC(=O)c2ccncc2)ccc1OC(=O)c1ccc([N+](=O)[O-])cc1	0	-1	81*	0	0
CC(C)c1cc(C(=O)Nc2cc(Cl)ccc2O)no1	6	9	·	-1	-1
CC(C)CCNC(=O)C(=O)NCCC1=CCCCC1	3	5	29	0	-1
Cc1cccc(NC(=O)Nc2ccc(C#N)cc2)n1	7	-2	77*	0	-3
SMILES	CHOP UPR activ	XBP1 UPR activ	CHOP inhibitor	TbMetRS inhib	V-ATPase pH
Cc1[nH]c2ccccc2c1C(=O)/C=C\c1ccccc1Cl	5	7	74*	1	1
Cc1ccc2nc(-c3ccccn3)c(Nc3ccccc3C)n2c1	19	7	77*	-1	-3
COc1ccc2oc(C(=O)OCC(=O)Nc3ccc(C(=O)N(C)C)cc3)c(C)c2c1	5	-1	·	0	-4
CCn1cc(CCCC(=O)NCc2ccc(OC)cc2)c2ccccc21	-2	-5	·	0	-1
c1ccc(-c2csc3ncnc(NCC4COc5ccccc5O4)c23)cc1 (stereo not drawn)	·	·	93*	0	0
Cc1cc(Nc2cccc(Cl)c2)nc(NCc2ccccc2)n1	3	12	106*	1	8
CCCCn1nnnc1C(c1ccccc1)N1CCN(c2ncc(C(F)(F)F)cc2Cl)CC1 (stereo not drawn)	·	·	·	0	·
COC(=O)c1cc2nc(-c3ccc(OC)cc3)cc(C(F)(F)F)n2n1	2	-5	70*	-1	-12
O=C1C2C3C=CC(C3=C3CCCCC3)C2C(=O)N1Cc1ccccc1 (stereo not drawn)	1	-3	86*	0	0
CCC(C(=O)OC)n1c(-c2ccccc2)nc2ccccc2c1=O (stereo not drawn)	-1	-1	71*	-1	-2
CCOC(=O)c1ccc(NC(=O)c2nc[nH]c2C(=O)NC2CCN(C(=O)OC(C)(C)C)CC2)cc1	3	1	85*	0	2
Cc1cc(Cl)ccc1OCCCC(=O)OCC(N)=O	1	-2	-16	3	-4
CC(C)(C)NC(=O)CN(C(=O)c1snc(C(=O)NC2CCCCC2)c1N)c1ccccc1F	3	0	·	0	-1
CCOC(=O)c1cc2sc(C)cc2n1CC(=O)Nc1cccc(C)c1C	2	-3	74*	-1	-3
CCOc1ccc(-c2nnc(NC(=O)c3ccc(OCC(C)C)c(OC)c3)o2)cc1	4	5	91*	0	-1
Cn1c(N)c(C(=O)COC(=O)Cc2ccc(Cl)c(Cl)c2)c(=O)n(C)c1=O	1	4	·	0	-6
O=c1c2c(-c3cccs3)csc2ncn1/N=C/c1ccc(OC(F)F)cc1	0	5	77*	0	-4
O=CC(=Cc1ccccc1)c1ccccc1	·	·	·	0	0
CCOC(=O)C1=CCC(c2cc3ccccc3[nH]2)NC1 (stereo not drawn)	·	·	·	2	·
Cc1ccc(C(CC(=O)O)NC(=O)c2ccc(S(=O)(=O)N3CC(C)OC(C)C3)cc2)cc1 (stereo not drawn)	2	1	·	0	-1
CC(C)(C)C1CCC(=NNC(=O)c2ccco2)CC1 (stereo not drawn)	0	-2	·	1	0
CCCN(CCC)c1nc(-c2ccccn2)nc2ccccc12	69*	7	·	-1	-2
O=Nc1c(O)n(Cc2c(Cl)cccc2Cl)c2ccccc12	0	0	91*	-1	0
COC(=O)c1sc(-c2ccc(C(C)(C)C)cc2)cc1NC(=O)CSCC(=O)O	4	1	77*	0	-3
c1ccc(-c2csc3ncnc(N4CCc5ccccc5C4)c23)cc1	·	·	86*	0	2
